Measurements collected from several papers.
Compare with care: the assays were run in different laboratories.
Read-out: cell growth or viability

SMILES | cell line | method | time | IC50 [nM]
C=C(F)C(=O)N1CCN(c2nc(OC[C@@H]3CCCN3C)nc3c2CCN(c2cccc4cccc(Cl)c24)C3)C[C@@H]1CC#N | MIA PaCa-2 | ATP luminescence | – | 56.5
COc1ccc(-c2cc(C(=O)Nc3ccccc3)c3cc(-c4ccccc4)ccc3n2)cc1 | MIA PaCa-2 | MTT | 48 h | 48300
COc1cc2c3c(n(CCCN4CCOCC4)c(=O)c2cc1OC)-c1nc2c(cc1C3=O)OCO2 | KMS-27 | MTS | 72 h | 530
CN1CCC(NC(=O)c2ccc(-c3cc(-c4ccsc4)c4oc5c(c4c3)CCN(C(=O)/C=C/c3ccc(N)nc3)C5)nn2)C(F)(F)C1 (stereo not shown) | MIA PaCa-2 | CCK-8 | 72 h | 650
O=C(Nc1ccccc1)c1cc(-c2ccccc2)nc2ccc(-c3ccccc3)cc12 | MIA PaCa-2 | MTT | 48 h | > 50000
C=CC(=O)N1CCN(c2nc(=O)n(-c3c(C)ccnc3C(C)C)c3nc(-c4c(O)cccc4F)c(F)cc23)[C@@H](C)C1 | SW837 | ATP luminescence | – | 46.3
Cc1sc2c(c1C)C(c1ccc(Cl)cc1)=N[C@@H](CC(=O)NCCCCCCCCNC(=O)COc1cccc3c1C(=O)N(C1CCC(=O)NC1=O)C3=O)c1nnc(C)n1-2 (stereo partly shown) | Jurkat | ATP luminescence | 72 h | 39
Nc1ccc(/C=C/C(=O)N2CCc3c(oc4c(-c5ccc(F)cc5)cc(-c5cnc(C(=O)N6CCC(F)(F)CC6)nc5)cc34)C2)cn1 | MIA PaCa-2 | CCK-8 | 72 h | 1360
[NH2][Pt]([NH2])([Cl])[Cl] | LNCaP | MTT | 72 h | 10200
Nc1ccc(/C=C/C(=O)N2CCc3c(oc4c(-c5ccc(F)cc5)cc(-c5ccc(C(=O)N6CCOCC6)nn5)cc34)C2)cn1 | MIA PaCa-2 | CCK-8 | 72 h | 460
COc1cc2c3c(n(CCCNC(C)C)c(=O)c2cc1OC)-c1nc2c(cc1C3=O)OCO2 | KMS-27 | MTS | 72 h | 206
COc1cccc2c1C(=O)c1c(O)c3c(c(O)c1C2=O)C[C@@](O)(C(=O)CO)C[C@@H]3O[C@H]1C[C@H](N)[C@H](O)[C@H](C)O1 | MIA PaCa-2 | MTT | 48 h | 25300
COc1cc([C@@H]2c3cc4c(cc3[C@@H](O[C@@H]3O[C@@H]5CO[C@@H](C)O[C@H]5[C@H](O)[C@H]3O)[C@H]3COC(=O)[C@H]23)OCO4)cc(OC)c1O | T47D | MTT | 48 h | 79000
COc1cc2c3c(n(CCCn4ccnc4)c(=O)c2cc1OC)-c1nc2c(cc1C3=O)OCO2 | KMS-27 | MTS | 72 h | 238
COc1ccc(-c2cc(C(=O)Nc3ccccc3)c3cc(-c4cc(C)ccc4F)ccc3n2)cc1 | MIA PaCa-2 | MTT | 48 h | > 50000
CCNCCCn1c2c(c3cc(OC)c(OC)cc3c1=O)C(=O)c1cc3c(nc1-2)OCO3 | MOLT-4 | MTS | 72 h | 13
Nc1ccc(/C=C/C(=O)N2CCc3c(oc4c(-c5ccc(F)cc5)cc(-c5ccc(C(=O)N6CCC(F)(F)CC6)nn5)cc34)C2)cn1 | MIA PaCa-2 | CCK-8 | 72 h | 230
COc1cc2c3c(n(CCCNCCO)c(=O)c2cc1OC)-c1nc2c(cc1C3=O)OCO2 | KMS-27 | MTS | 72 h | 141
COc1ccc(F)cc1-c1ccc2nc(-c3ccc(F)cc3)cc(C(=O)Nc3ccccc3)c2c1 | MIA PaCa-2 | MTT | 48 h | > 50000
